Jurkat viability: reduces viability or proliferation of Jurkat cells. Jurkat E6.1 viability, ATP luminescence, 48 h. inhibition, % at 4 µM. 56,000 tested, 1.2% active;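 active = inhibition above the mean inhibition of all tested compounds plus 3 SD, cut at about 28% in these data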
HEK293 NFkB inh: inhibitors of the PMA/ionomycin-induced NF-kB reporter in HEK293 cells. inhibition, % at 3 µM. HEK-293 NF-kB luciferase reporter, luminescence. AID 465. 62,000 tested, 0.21% active;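 active = inhibition above the mean of all tested compounds plus 3 SD, cut at about 40% in these data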
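System – HEK-293 cells with stable firefly luciferase reporter driven by four HIV NF-kB elements · Doses – one dose, 3 µM · Schedule – 1 h compound pre-incubation, 16 h PMA/ionomycin at 37 °C · Technique – luminescence from luciferase substrate reagent · Measure – percent inhibition normalized per plate to DMSO and reference-inhibitor controls · Replicates – tested once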
M1 agonist: activates the M1 muscarinic receptor | 64,000 tested, 3% active | CHO-M1 cells, Fluo-4 calcium fluorescence, agonist mode; stronger effect = higher value | B-score at 10 µM | AID 626;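 active = fluorescence rise, raw or as B-score row- and column-corrected plate score, outside the 99.7% band of its plate's samples, either direction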
M1 antagonist: blocks the rat M1 muscarinic receptor response to acetylcholine. CHO-M1 cells, Fluo-4 calcium, ACh EC80 antagonist mode; stronger effect = lower value. AID 628. B-score at 10 µM. 64,000 tested, 3.4% active;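 active = calcium fluorescence response, raw or row-and-column corrected B-score, differing from the plate sample mean either way at a set confidence level, mostly lower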
D1 allo mod: allosteric modulators of human D1 dopamine receptor | P21728 | HEK293 D1, CRE-luciferase, dopamine EC30 potentiation; actives deviate in either direction | B-score at 10 µM | 58,000 tested, 5.9% active;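 active = luminescence count or its row- and column-corrected plate score outside the 99.7% band of the plate's sample wells, on either side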
Target sequence (P21728 whole entry, looked up): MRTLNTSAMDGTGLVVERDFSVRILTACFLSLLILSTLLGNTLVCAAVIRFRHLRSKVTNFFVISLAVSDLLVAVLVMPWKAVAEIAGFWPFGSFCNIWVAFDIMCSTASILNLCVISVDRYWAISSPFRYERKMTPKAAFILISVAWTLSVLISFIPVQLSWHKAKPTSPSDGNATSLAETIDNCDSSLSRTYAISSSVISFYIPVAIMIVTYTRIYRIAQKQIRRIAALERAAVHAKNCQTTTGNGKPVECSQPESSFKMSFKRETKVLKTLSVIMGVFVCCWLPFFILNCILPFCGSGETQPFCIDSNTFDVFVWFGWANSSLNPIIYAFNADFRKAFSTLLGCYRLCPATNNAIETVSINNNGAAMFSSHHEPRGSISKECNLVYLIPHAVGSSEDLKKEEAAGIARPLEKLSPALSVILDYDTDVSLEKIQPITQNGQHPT
DAT uptake mod: human DAT dopamine uptake with cocaine, either direction | Q01959 | LLC-PK1 hDAT cells, [14C]-dopamine uptake with cocaine IC80; actives deviate in either direction | B-score at 10 µM | 110,000 tested, 1.3% active | AID 449768;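 active = Z score or B-score, a plate-position-corrected score, falls beyond the plate's 99.7% confidence bounds, in either direction; inactive = both scores lie inside the 99.7% bounds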
D1 PAM confirm: confirmation of human D1 dopamine receptor allosteric modulators; shares compounds with D1 allo mod; HEK293 D1 CRE-luciferase, dopamine EC30 potentiation; stronger effect = higher value; luminescence at 10 µM; 2,200 tested, 88% active;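 active = luminescence in either of two replicates above the same-plate mean plus 3 SD of the low-dose dopamine control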
D1 ag no DA: D1 (human) signaling in absence of dopamine; shares compounds with D1 allo mod; 1,900 tested, 0.8% active; luminescence at 10 µM; AID 646; HEK293 D1 CRE-luciferase, luminescence, no dopamine; stronger effect = higher value; in the data active = luminescence above about 3900
Isoprot counter: isoproterenol response counter-screen activity for D1 modulators; shares compounds with D1 allo mod; HEK293 D1 CRE-luciferase, isoproterenol EC30 counter-screen; calls only at 10 µM; 2,200 tested, 63% active; AID 647;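 active = luminescence in either replicate above plate mean of wells with a partly effective reference agonist dose plus 3 SD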;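 note: isoproterenol raises cAMP through native beta-adrenoceptor Gs so signal bypasses D1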
Hits are given with their value; . = inactive; / = no result shown; + = active, no number. This is a sample that favours compounds with a hit; in the whole collection about 7.6% have one here.

SMILES	Jurkat viability	HEK293 NFkB inh	M1 agonist	M1 antagonist	D1 allo mod	DAT uptake mod	D1 PAM confirm	D1 ag no DA	Isoprot counter
Cc1nc2ccc(NC(=O)N3CCSCC3)cc2nc1C	/	.	.	.	.	.	/	/	/
CCOc1ccc(-c2nc(C#N)c(NCC3CCCO3)o2)cc1 (stereo not drawn)	/	/	/	/	/	.	/	/	/
Cn1c(=O)[nH]c(=O)c2c1nc(N1CCCCC1)n2CCOc1ccccc1	.	.	.	.	14	.	22140	.	+
COc1ccc(-c2nnn(CC(=O)c3c[nH]c4ccccc34)n2)cc1OC	.	.	.	.	8.1	.	19116	.	+
O=C(NC(C(=O)c1ccccc1)N1CCOCC1)c1ccccc1 (stereo not drawn)	.	.	.	.	.	.	/	/	/
COc1ccc(Oc2c(C)oc3c(CN4CCOCC4)c(O)ccc3c2=O)cc1	/	/	/	/	/	.	/	/	/
CCCc1[nH][nH]c(=O)c1C(c1ccc(Br)cc1)C(C#N)C#N (stereo not drawn)	/	/	/	/	/	.	/	/	/
CCn1c2ccccc2c2nnc(SCc3ccc(C(=O)OC)o3)nc21	.	.	.	.	5.6	.	9356	.	+
N#CC1=C2SCN(c3ccccc3)CN2C(=O)CC1c1c(Cl)cccc1Cl (stereo not drawn)	.	.	.	.	.	.	/	/	/
CSc1nnc(-c2cccs2)n1-c1ccccc1	.	.	.	.	3.72	.	17328	.	+
CCCn1c(N2CCN(CC(=O)c3c(C)n(C)c4ccccc34)CC2)nc2c1c(=O)[nH]c(=O)n2C	.	.	.	.	4.4	2.8	12284	.	+
Cc1c2c(n3c(nc4ccccc43)c1C#N)N(Cc1ccccn1)CC2	.	.	.	.	.	/	/	/	/
CCOC(=O)c1[nH]c2ccccc2c1NC(=O)c1nonc1C	/	.	.	.	5.8	.	11368	.	+
O=S(=O)(N/N=C\c1c(F)cccc1Cl)c1ccc(Cl)cc1	/	/	/	/	/	.	/	/	/
COc1cc2c(cc1OC)/C(=C/C(=O)N1CCOCC1)NC(C)(C)C2	.	.	.	.	9.95	.	18680	.	+
CCn1cnc2scc(-c3ccccc3)c2c1=O	.	.	.	10.4	14.8	.	14788	/	+
CCN1CCc2nc(NC(=O)c3ccc4c(c3)OCCO4)sc2C1	.	.	.	.	.	.	/	/	/
Cn1c(=O)oc2cc(S(=O)(=O)N3CCN(c4ccccc4)CC3)ccc21	.	.	.	.	.	.	/	/	/
CC(C)COC(=O)c1ccc(NC(=O)C2C3CCC(C3)C2C(=O)O)cc1 (stereo not drawn)	.	.	.	.	.	.	/	/	/
CCN1C(=O)C(Cc2nc3ccccc3c(=O)n2-c2ccccc2)c2ccccc21 (stereo not drawn)	/	/	/	/	/	.	/	/	/
COc1ccc(N(C)C(=O)c2ccc3nc(-c4ccccc4)c(-c4ccccc4)nc3c2)cc1	/	/	/	/	/	.	/	/	/
CCOC(=O)CC1ON(C)C(=O)N1c1ccc([N+](=O)[O-])cc1 (stereo not drawn)	/	/	/	/	/	.	/	/	/
OCCNc1nc(C2CC2)nc2c1nnn2Cc1ccccc1Cl	.	.	.	.	8.9	.	14928	.	.
CCC(C)Sc1nc2c(cnn2-c2ccccc2)c(=O)[nH]1 (stereo not drawn)	.	.	.	.	12.2	.	13072	.	+
CCC(=O)Nc1sc2c(c1C#N)CC(C)(C)NC2(C)C	/	.	.	.	6.4	.	.	.	.
SMILES	Jurkat viability	HEK293 NFkB inh	M1 agonist	M1 antagonist	D1 allo mod	DAT uptake mod	D1 PAM confirm	D1 ag no DA	Isoprot counter
Cn1c(Cn2c(=O)sc3ccccc32)nnc1SCC(=O)N1CCOCC1	.	.	.	.	5.14	.	8076	.	.
CC1CC(=O)C2=C(C1)Nc1ccccc1N(C(=O)COc1ccccc1)C2c1ccco1 (stereo not drawn)	.	.	.	.	14.3	.	.	.	.
Cc1nc2c3ccccc3n(CC#N)c(=O)n2n1	.	.	.	.	4.7	.	8580	/	+
Cc1nnc2sc(-c3ccncc3)nn12	.	.	.	.	.	.	/	/	/
COc1ccc(C(=O)N2CCCC2)cc1S(=O)(=O)N1CCC(C)CC1	.	.	.	.	.	.	/	/	/
COc1ccc(-n2nc3ccccc3n2)cc1	.	.	.	.	3.23	.	10504	.	.
Cc1ccccc1CN(c1ccc(C(N)=O)cc1)S(C)(=O)=O	.	.	.	.	.	.	/	/	/
COc1ccc2c(c1OC)C(=O)N(c1cccc(C)c1)C2=O	.	.	.	.	4.6	.	10596	.	+
O=C(C1=C(O)C(=O)N(CCCN2CCOCC2)C1c1ccccn1)c1cc2ccccc2o1 (stereo not drawn)	/	/	.	.	/	.	/	/	/
Cc1nc2ccc(CCO)cc2s1	.	.	.	.	6.4	.	7448	.	.
Cc1[nH]n(-c2ccccc2)c(=O)c1S(=O)(=O)c1ccccc1	/	.	.	.	4.1	.	11060	.	.
CCCC(=O)Nc1ccc(NC(=O)C2CC2)cn1	.	.	.	.	5.32	.	5976	.	.
CN(C)c1ccc(NC2=C([N+](=O)[O-])CS(=O)(=O)C2)cc1	/	/	/	/	/	.	/	/	/
N#Cc1nc(-c2ccc(OCc3ccccc3)cc2)oc1NCc1ccco1	.	.	.	.	.	.	/	/	/
C=CCn1c2ccccc2c2nnc(SCC(=O)NC(C(=O)OC)C(C)C)nc21 (stereo not drawn)	.	.	.	.	4.37	.	7244	.	.
COc1ccccc1N(CC(=O)N/N=C/c1ccc(OCC(=O)NCc2ccco2)cc1)S(=O)(=O)c1ccc(C)cc1	/	/	/	/	/	.	/	/	/
Cc1ccc(OCC(=O)Nc2cccc3nsnc23)c(C)c1	/	/	/	/	/	.	/	/	/
C=CCSc1ncccc1C(=O)NCc1ccccc1	.	.	.	.	25	.	20632	.	+
CCOC(=O)C(NCCCO)c1ccccc1 (stereo not drawn)	.	.	.	.	2.8	.	.	.	.
CCOC(=O)C(CCCOc1ccccc1)C(=O)OCC	/	/	/	/	/	.	/	/	/
COc1ccc(/C=N/n2c(SC)nnc(C(C)(C)C)c2=O)cc1OC	/	/	/	/	/	.	/	/	/
COC(=O)CSC1=C(C#N)C(c2cccc(OC)c2)CC(=O)N1 (stereo not drawn)	.	.	.	.	1.95	.	.	.	.
CCOC(=O)C1CCN(S(=O)(=O)c2cccc(-c3cn4cc(Cl)ccc4n3)c2)CC1	/	/	/	/	/	.	/	/	/
O=C(Cc1ccccc1)N1CCCC(c2nc(-c3ccc(S(=O)(=O)N4CCCC4)cc3)no2)C1 (stereo not drawn)	/	/	/	/	/	.	/	/	/
COc1cc(S(=O)(=O)N2CCOCC2)ccc1NC(=O)CSc1nnc(N)s1	.	.	.	.	4.8	.	.	/	.
CCC(C)[C@H]1CN=C(N)N1CC1CCCCC1 (stereo partly drawn)	/	/	/	/	/	.	/	/	/
Clc1ccc(Cn2ncc3c(N4CCCCC4)ncnc32)cc1	.	.	.	.	.	.	/	/	/
CCCn1nc2cc(C(=O)NCc3ccc(OC(F)(F)F)cc3)ccc2c1OCC	/	/	/	/	/	.	/	/	/
